About 820 (0.23%) of roughly 360,000 compounds were called active. The full list was thinned out, with actives kept by preference. Values without a mark were called inactive.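 How the source made its calls: active means compounds that cut the enzyme signal by at least half of the control window in the single-dose screen; inactive means the rest.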
molecular target: Low molecular weight phosphotyrosine protein phosphatase (Homo sapiens) (UniProt P24666); assay: inhibition of human LMPTP-A enzyme – biochemical, fluorescence intensity, uHTS, primary screen (AID 651560); conditions: recombinant LMPTP-A, OMFP fluorogenic substrate, at 20 µM, active compounds read high;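 further: plate controls were DMSO wells with enzyme plus substrate for no effect and substrate without enzyme for full effect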
Sequence (P24666 whole entry, looked up): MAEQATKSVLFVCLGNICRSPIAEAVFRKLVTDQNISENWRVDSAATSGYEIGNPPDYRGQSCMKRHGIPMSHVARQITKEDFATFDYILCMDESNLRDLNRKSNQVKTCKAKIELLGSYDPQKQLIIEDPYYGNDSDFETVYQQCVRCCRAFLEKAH
In short: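 Test system: LMPTP-A phosphatase enzyme; input: 0.625 nM LMPTP-A final; reagent: OMFP substrate, 400 µM final; compound dosing: 20 µM single dose, 3% DMSO; incubation: 50 min dark incubation at room temperature; measured by: endpoint fluorescence intensity from OMFP dephosphorylation; measure: % inhibition relative to no-enzyme and uninhibited control wells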

SMILES | inhibition
O=C(NCc1ccc2c(c1)OCO2)c1sccc1Br | -0.435%
CC1CCN(C(=S)c2cccc(O)c2)CC1 | 0.643%
O=C(CCN1C(=O)[C@@H]2Cc3ccccc3CN2C1=O)NCc1ccccc1 | 0.0399%
C[C@H](CO)N1C[C@H](C)[C@H](CN(C)C(=O)Nc2ccc3c(c2)OCO3)Oc2ncc(Br)cc2C1=O | -2.87%
O=c1c(-c2ccccc2)cnc2n1CCS2 | -1.57%
O=C(NCc1ccc2c(c1)OCO2)c1c(O)nc2sccn2c1=O | 53.5% (active)
CS(=O)(=O)c1ccc(C(=O)NNC(=O)c2cccs2)cc1 | -1.18%
Cn1ccc(=Nc2ccc(NC(=O)c3ccc(N=c4ccn(C)c5ccc([N+](=O)[O-])cc45)cc3)cc2)cc1 | 78% (active)
CN(C)C(=O)Cn1c(=O)n(S(=O)(=O)c2ccccc2)c2ccccc21 | -0.0726%
C#CCN(N(C)c1ncc(C(F)(F)F)cc1Cl)S(=O)(=O)c1ccc2ccccc2c1 | 5.44%
CCCNC(=O)NC(=O)COC(=O)CC(NC(N)=O)c1ccc(Cl)cc1 (stereo not given) | -1.19%
O=c1cc(N2CCCCC2)c(-c2ccccc2)nn1Cc1cccc(F)c1 | -0.671%
Cc1ccc(C(=O)O)cc1-c1ccc(/C=C2\SC(=O)N(CC(=O)Nc3ccc4c(c3)OCO4)C2=O)o1 | 61.2% (active)
CC(NC(=S)NNS(=O)(=O)c1ccc(C(C)(C)C)cc1)c1ccccc1 (stereo not given) | 2.08%
CCCCN(C(=O)C1CCC1)c1c(N)n(Cc2ccccc2)c(=O)[nH]c1=O | -1.05%
O=C(COc1ccc([N+](=O)[O-])cc1)Nc1ccc(N2CCCC2)cc1 | 59.1% (active)
O=C(CSc1ccc([N+](=O)[O-])cn1)Nc1ccc(N2CCOCC2)cc1 | -0.239%
O=C(NCc1cccnc1)c1cc(C2CCCN(C(=O)CCCc3ccccc3)C2)on1 (stereo not given) | -0.488%
Cn1c(C(=O)OC(C(=O)NC2CCCCC2)c2ccccn2)cc2sccc21 (stereo not given) | 0.323%
CC(=O)c1ccccc1NC(=O)CC1(CC(=O)O)CCCCC1 | -1.06%
COc1cc([N+](=O)[O-])ccc1NC(=S)N1CCN(c2ccccn2)CC1 | 0.0311%
C/C(=N\Nc1ccc(S(N)(=O)=O)cc1[N+](=O)[O-])c1cccs1 | 57.1% (active)
Cc1csc(=O)n1CC(=O)Nc1ccc(S(C)(=O)=O)cc1 | 0.0764%

SMILES | inhibition
Fc1ccccc1OCCSc1nc2ccccc2o1 | 1.37%
COc1cc(OC)cc(C(=O)NNC(=O)Cc2cccs2)c1 | 1.69%
O=C(c1cc(-c2ccco2)nc2ccccc12)N(Cc1nnc(-c2ccc(Cl)cc2)o1)C1CC1 | 3%
Cc1ccc(S(=O)(=O)CCC(=O)OCC(=O)N(C)C2CCS(=O)(=O)C2)cc1 (stereo not given) | -1.13%
COc1cc(OC)cc(/C(N)=N/O)c1 | 0.166%
O=C(CNC(=O)c1cc2c(s1)CCC2)Nc1ccccc1Br | 5.93%
O=S(=O)(c1ccc(Cl)cc1)N1CCCN(c2ccc(C(F)(F)F)cn2)CC1 | 2.43%
COc1cccc(C(O)c2nc(-c3ccc(C)c(C)c3)cs2)c1 (stereo not given) | 3.13%
CCS(=O)(=O)N1Cc2ccccc2CC1C(=O)Nc1ccc(OC)cc1OC (stereo not given) | -0.419%
CN1CCN(Cc2c(C(=O)N3CCc4ccccc4C3)nc3ccc(Cl)cn23)CC1 | -1.43%
CCOc1cc2[nH]c(=S)n(Cc3ccc(C(=O)N4CCN(C)CC4)cc3)c(=O)c2cc1OCC | 1.07%
Cc1ccc(C(=O)N/C(=C\c2ccco2)C(=O)N2CCSCC2)cc1C | -0.858%
COc1ccccc1OCCNC(=O)C(CCSC)NC(=O)COc1ccccc1 (stereo not given) | -1.42%
COc1cc(CCN=Cc2ccccc2O)c([N+](=O)[O-])cc1OC | 0.174%
Cc1nc(CC(=O)NNS(=O)(=O)c2ccc(F)c(Cl)c2)cs1 | -1.65%
CCSc1nc2c(c(=O)[nH]1)C(c1cccnc1)C(C(=O)OC(C)C)=C(C)N2 (stereo not given) | -1.3%
Cn1c(=O)c(=O)n(C)c2cc(S(=O)(=O)CCC(=O)N3CCCCC3)ccc21 | -0.491%
O=c1c2cc(-c3ccccc3)sc2nc2n1N=C(c1cccs1)CS2 | 61.5% (active)
CCCn1c(N)c(N(CCOC)C(=O)C2CCCC2)c(=O)[nH]c1=O | -0.34%
CCOc1ccc(OCC)c(NC(=O)CSc2nnc(Cn3cnc4ccccc43)n2C)c1 | -0.816%
C[C@]12CC[C@H](O)CC1=CCC1C2CC[C@@]2(C)C1CC[C@@H]2NC(=O)CCC(=O)O (stereo not given in full) | -0.874%
COc1ccccc1C(CNC(=O)c1cccc(NS(=O)(=O)c2ccc(Br)cc2)c1)N(C)C (stereo not given) | -1.5%

From PubChem BioAssay AID651560 (Sanford-Burnham Center for Chemical Genomics, 2012)
